SENP8 block-1: inhibitors of human SENP8 protease. inhibition, % at 10 µM. purified SENP8, Z-RLRGG-aminoluciferin cleavage, luminescence. 330,000 tested, 1.2% active; in the data active means inhibition above about 50%
SENP8 block-2: inhibitors of human SENP8 protease. inhibition, % at 20 µM. 360,000 tested, 0.64% active. Q96LD8. recombinant SENP8, Nedd8 substrate fluorescence. AID 602440; in the data active means inhibition mostly above about 40%, no sharp cut-off; inactive means mostly below about 27%
SENP6 block: SENP6 protease inhibition | inhibition, % at 10 µM | Recombinant SENP6 catalytic domain, aminoluciferin luminescence | AID 2599 | 330,000 tested, 1.8% active;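 active means inhibition above about 50% at the single tested dose, limit read from the data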
SENP7 block: SENP7 protease inhibition. 330,000 tested, 1.5% active. Q9BQF6. inhibition, % at 5 µM. AID 434973. recombinant SENP7, Z-RLRGG-aminoluciferin luminescence, 40 min;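 active means inhibition above about 50% at the single test dose, limit read from the data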
Target sequence (Q9BQF6 706-1050 limits assumed): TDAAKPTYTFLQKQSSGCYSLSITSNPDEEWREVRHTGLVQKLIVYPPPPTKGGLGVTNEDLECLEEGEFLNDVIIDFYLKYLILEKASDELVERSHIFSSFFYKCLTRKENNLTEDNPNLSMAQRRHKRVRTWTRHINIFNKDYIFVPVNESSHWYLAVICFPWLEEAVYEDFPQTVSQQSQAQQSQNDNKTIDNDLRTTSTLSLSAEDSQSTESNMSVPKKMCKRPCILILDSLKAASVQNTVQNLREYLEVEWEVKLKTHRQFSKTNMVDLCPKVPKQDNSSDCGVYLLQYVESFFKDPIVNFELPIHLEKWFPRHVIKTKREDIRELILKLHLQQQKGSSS
Apaf1 inhib: blocks human Apaf-1 apoptosome activity | 330,000 tested, 0.71% active | reconstituted apoptosome caspase-3 activity, DEVD-Rh110 fluorescence | inhibition, % at 20 µM | O14727; active means inhibition of at least 40% at 20 µM
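System: reconstituted apoptosome with Apaf-1, cytochrome c, caspase-9, procaspase-3, dATP; Signal: Rh110 fluorescence intensity; Schedule: 30 min compound preincubation, 50 min activation, room temperature; Reagent: cytochrome c trigger plus (Z-DEVD)2-Rh110 caspase-3 substrate.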
UBC13 inh: human UBC13 polyubiquitination inhibition; 330,000 tested, 0.47% active; UBC13 polyubiquitin chain formation, TR-FRET; inhibition, % at 20 µM; P61088; in the data active means inhibition above about 45%, passing the limit was not always enough
Apaf-1 inh conf: confirmation of Apaf-1 inhibitors | shares compounds with Apaf1 inhib | reconstituted apoptosome, caspase-3 DEVD-Rh110 fluorescence | inhibition, % at 20 µM | 1,800 tested, 25% active;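 active means mean inhibition of at least 40% at 20 µM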
Rh110 interf inh: interferes with Rh110 fluorescence, flagging false Apaf-1 inhibitors; shares compounds with Apaf1 inhib; Rh110 fluorescence interference, quenched caspase reaction; activation (fluorescence interference), % at 20 µM; 1,800 tested, under 10 active; AID 504615;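 active means signal rise of 40% or more at 20 µM, treated as a fluorescence artifact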
Fluor interf inh: Apaf-1 inhibitor counter-screen fluorescence artifact | IC50, µM | fluorescence interference counterscreen, Apaf-1 assay format | shares compounds with Apaf1 inhib | 460 tested, under 10 active; call rule not given here
A number is an active result; - = inactive; . = no result given. Most compounds without a hit are left out; they make up all but 3% or so of the library.

SMILES | SENP8 block-1 | SENP8 block-2 | SENP6 block | SENP7 block | Apaf1 inhib | UBC13 inh | Apaf-1 inh conf | Rh110 interf inh | others
CC(=O)N1CCN(c2ccc(NCc3ccc(-c4cccc(Cl)c4)o3)cc2)CC1 | - | - | - | - | 43 | - | - | -
O=[N+]([O-])c1ccc2nc(NN=Cc3ccc(O)cc3)sc2c1 | . | - | . | . | . | . | . | .
COc1ccccc1N1CCN(CCCCOc2cccc3ccccc23)CC1 | - | - | - | - | - | - | . | .
Cc1nn(Cc2c(F)c(F)c(F)c(F)c2F)c(C)c1NC(=O)c1ccc(COc2ccc(Cl)cc2Cl)o1 | - | - | - | - | 46 | - | - | -
CCC(=O)c1ccc(OC(=O)c2cccs2)cc1 | - | - | - | - | - | - | . | .
CN1C(=O)c2cccc3c(S(=O)(=O)NCc4ccco4)ccc1c23 | - | - | - | - | 55 | - | - | -
CC(C)(C)OC(=O)C[C@H]1C/C=C\C[C@H](CC(=O)N(CCO)Cc2ccccc2)C(=O)NC[C@H](c2ccccc2)OC1=O | - | - | - | - | - | - | . | .
Cn1cc(S(=O)(=O)N2CCCC(C(=O)O)C2)cn1 (centres undefined) | - | - | - | - | - | - | . | .
CC(Sc1ccccc1)C(=O)NCCc1ccccc1 (centres undefined) | - | - | - | - | - | - | . | .
CC(=O)/C(=N\Nc1ccccc1)Sc1nncn1C | - | - | - | - | - | - | . | .
Cn1c(=O)c2[nH]c(=O)cnc2n(C)c1=S | - | - | - | - | 56 | - | - | -
CCCCNC(=O)c1ccccc1NC(=O)CCC | - | - | - | - | - | - | . | .
CCN(CC)C(=O)[C@H]1CC(CC(=O)NCCCN(C)C)C(=O)N2CCc3c([nH]c4ccccc34)[C@]12C (some centres undefined) | - | - | - | - | 44 | - | - | -
O=C(COc1ccc(Cl)cc1Cl)Nc1ccc(C(=O)Nc2ccccc2C(=O)O)cc1 | - | - | - | - | - | - | . | .
COc1cc(O)cc(O)c1C(=O)/C=C/c1ccccc1 | - | - | - | - | - | - | . | .
CCOC(=O)N1CCN(C2=C(NS(=O)(=O)c3ccccc3)C(=O)c3ccccc3C2=O)CC1 | - | 54 | - | - | 48 | - | - | -
CCN1CCN(C2=C(NS(=O)(=O)c3ccccc3)C(=O)c3ccccc3C2=O)CC1 | - | 58 | - | - | 82 | - | 42 | - | Fluor interf inh=-
CN(CC(=O)Nc1cccc(F)c1)C(=O)c1sc2ccccc2c1Cl | - | - | - | - | 57 | - | - | -
COc1cc(NCc2ccccc2)c2ncn(Cc3ccccc3)c2c1 | - | - | - | - | 50 | - | - | -
O=C1C=C(N2CCOCC2)c2ccccc2C1=O | 94 | - | 90 | 90 | 98 | - | 100 | - | Fluor interf inh=-
O=C(CNS(=O)(=O)c1ccc(Br)s1)N1CCN(c2ccc(F)cc2)CC1 | - | - | - | - | - | - | . | .
O=C(Cc1ccccc1Cl)NC1(O)C(=O)c2ccccc2C1=O | - | 67 | - | - | 89 | - | 65 | - | Fluor interf inh=-
CC(C)N1CCc2c(sc(NC(=O)c3nc4ccccc4s3)c2C(N)=O)C1 | - | - | - | - | - | - | . | .
CCCN(CC(=O)Nc1ccccc1C)C(=O)c1sc2ccccc2c1Cl | - | - | - | - | 61 | - | 44 | - | Fluor interf inh=-
COC(=O)Nc1ccc2ccc3c(NC(=O)OC)ccc4ccc1c2c43 | . | - | . | . | . | . | . | .
CCCC#Cc1cnc2c(c1)C(=O)N([C@H](C)CO)C[C@H](C)[C@@H](CN(C)C(=O)CCN1CCCCC1)O2 | . | - | . | . | . | . | . | .
CN(Cc1c(F)cccc1Cl)C(=O)c1ccc(COc2ccccc2)cc1 | - | - | - | - | 53 | - | - | -
Cc1ccc(C(=O)Nc2nc3nc(-c4ccccc4)cc(=O)n3[nH]2)cc1 | - | - | - | - | - | - | . | .

Screening results deposited in PubChem BioAssay by Sanford-Burnham Center for Chemical Genomics.
